An excerpt weighted towards active compounds, which were near 2% of everything screened.
Bfl-1 A1 inh = inhibitors of the anti-apoptotic protein A1, read as caspase activation; MEF A1-2A-BIM cells, Caspase-Glo 3/7 luminescence, 3 h; percent of clofoctol response, vehicle zero; caspase activation, % (no concentration beside the values); 0.066% of 330,000 active;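 active means over half of replicate activation scores above 10%, or exactly half above 10 with the replicate mean above 10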
MC4R antagonist = blocks human MC4R cAMP signaling; P32245; MC4R-expressing cells, MTII-stimulated cAMP, LANCE TR-FRET; inhibition, % at 6.5 µM; 0.48% of 360,000 active;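 active means inhibition above its plate's cutoff, the mean of tested wells on that plate plus 3 SD, cut at about 29% in these data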;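 further: 0% = Melanotan II alone and 100% = Melanotan II plus saturating MCL0020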
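System: U2OS-MC4R stable cell line; Technique: Eu-cAMP/anti-cAMP TR-FRET, emission 671 nm; Repeats: single well per compound; Also added: Melanotan II; Dosing: one concentration, 6.5 µM nominal; Schedule: 30-min compound, 1-h challenge, 1-h detection, room temperature.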
CHOP UPR activ = activators of apoptotic arm of unfolded protein response (CHOP); 0.34% of 330,000 active; CHO-CHOP luciferase reporter, UPR activation, luminescence; percent of tunicamycin response over DMSO baseline; activation, % at 10 µM; AID 449763;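 active means at 10 µM dose, activation of 40% or more, normalized to positive control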;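 further: 100% = tunicamycin at 10 µg/mL and 0% = DMSO alone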
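System: CHO-CHOP luciferase reporter cell line; amount: 500 cells/well; buffer or medium: F12 medium containing 10% fetal bovine serum; incubation: 6 h compound exposure at 37 °C after overnight seeding; measured by: luciferase luminescence after 10 min with Steady-Glo reagent; evaluation: % reporter activation, DMSO baseline versus tunicamycin full activation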
XBP1 UPR activ = activators of adaptive arm of unfolded protein response (XBP1); 0.33% of 330,000 active; activation, % at 20 µM; CHO-XBP1 luciferase reporter, IRE1-XBP1 UPR activation, luminescence; percent of tunicamycin response, DMSO as zero; AID 463104;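 active means versus positive control, 20 µM dose yields 30% or more activation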;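 further: 100% = tunicamycin at 10 µg/mL and 0% = DMSO only wells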
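Material: CHO-XBP1 cells stably carrying IRE1-XBP1-driven luciferase reporter | Medium: F12 with 10% serum | Compound dosing: 20 µM single concentration, DMSO 1% | Incubation: Overnight seeding at 37 °C, 6 h compound treatment at 37 °C | Detection: Steady-Glo luminescence read | Read-out basis: % activation of reporter signal versus tunicamycin and DMSO controls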
MC4R barr agon = agonists of human melanocortin 4 receptor (MC4R) beta-arrestin; U2OS MC4R beta-arrestin complementation, luminescence; percent of melanotan II response, DMSO zero; AID 540308; P32245; activation, % at 8.9 µM; 0.98% of 360,000 active;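 active means activation above a per-plate cutoff, the mean activation of sample wells on that plate plus 3 SD, cut at about 8% in these data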
MC4R barr ag = human MC4R beta-arrestin agonism confirmation; shares compounds with MC4R barr agon; U2OS MC4R beta-arrestin recruitment, luminescence; scaled DMSO 0%, Melanotan II 100%; activation, % at 8.9 µM; 31% of 2,400 active;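 active means mean activation across replicates above the hit cutoff set in the earlier primary screen, cut at about 8% in these data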
MOR-DOR barr ag = activates mu-delta opioid heterodimer, MC4R agonist counter-screen; shares compounds with MC4R barr agon; U2OS PathHunter beta-arrestin, beta-gal luminescence; percent of deltorphin B response, DMSO zero; activation, % at 9.2 µM; 5.8% of 2,400 active; AID 602194;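 active means mean activation across replicates exceeds the hit threshold derived in the earlier primary screen, cut at about 18% in these data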;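 further: 100% = deltorphin B at 0.9 µM final and 0% = DMSO alone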
Target sequence (P35372 whole entry, looked up): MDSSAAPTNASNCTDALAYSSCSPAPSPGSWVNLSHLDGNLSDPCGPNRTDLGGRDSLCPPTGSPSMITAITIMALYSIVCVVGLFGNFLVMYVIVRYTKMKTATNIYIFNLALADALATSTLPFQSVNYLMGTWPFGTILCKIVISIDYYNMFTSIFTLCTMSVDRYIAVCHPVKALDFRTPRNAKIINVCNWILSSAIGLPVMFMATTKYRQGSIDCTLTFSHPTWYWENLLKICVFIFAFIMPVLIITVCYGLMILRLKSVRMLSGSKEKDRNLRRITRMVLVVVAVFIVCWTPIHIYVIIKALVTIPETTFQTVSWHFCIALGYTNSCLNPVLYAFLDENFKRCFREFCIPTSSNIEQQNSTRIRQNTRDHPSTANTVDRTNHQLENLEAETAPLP
Target sequence (P41143 whole entry, looked up): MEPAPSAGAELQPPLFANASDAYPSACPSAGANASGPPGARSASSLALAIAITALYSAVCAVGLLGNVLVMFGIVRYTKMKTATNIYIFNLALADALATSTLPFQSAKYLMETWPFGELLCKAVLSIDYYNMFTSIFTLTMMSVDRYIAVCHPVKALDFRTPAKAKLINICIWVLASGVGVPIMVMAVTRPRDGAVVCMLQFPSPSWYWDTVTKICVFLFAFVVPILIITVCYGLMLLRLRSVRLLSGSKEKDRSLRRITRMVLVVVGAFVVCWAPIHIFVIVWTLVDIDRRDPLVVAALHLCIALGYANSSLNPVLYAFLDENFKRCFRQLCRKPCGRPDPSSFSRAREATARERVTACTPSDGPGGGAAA
An asterisk follows results filed as active.

How did CSCCC(NC(=O)c1ccc([N+](=O)[O-])cc1Cl)C(=O)OCC(=O)N1CCN(C(C)=O)CC1 (centres undefined) do in these assays?
Bfl-1 A1 inh: -0.2; MC4R antagonist: 10.9; CHOP UPR activ: 1.1; XBP1 UPR activ: -4.9; MC4R barr agon: -2.2

How did Cc1ccc(-c2[nH]ncc2/C=N/n2c(COc3ccccc3C)nc3ccccc3c2=O)cc1 do in these assays?
Bfl-1 A1 inh: 1.8; MC4R antagonist: 4.4; CHOP UPR activ: 22.7; XBP1 UPR activ: 19.6; MC4R barr agon: 18.8*; MC4R barr ag: 3.2; MOR-DOR barr ag: 5.3

Results for Cc1ccc2nc(NC(=O)Cc3cccs3)sc2c1 ?
Bfl-1 A1 inh: -3.7; MC4R antagonist: 11.9; CHOP UPR activ: 2.6; XBP1 UPR activ: 3.8; MC4R barr agon: -0.8

Results for Cc1ccc(C(C)C)c(OCCCNCc2cccnc2)c1 ?
Bfl-1 A1 inh: 0.2; MC4R antagonist: 5.9; CHOP UPR activ: -0.5; XBP1 UPR activ: -3.2; MC4R barr agon: 0.0

How did COc1ccc(NC(=O)CSc2ccc(-c3sc(C)nc3C)nn2)cc1OC do in these assays?
Bfl-1 A1 inh: 1.4; MC4R antagonist: 2.6; CHOP UPR activ: 1.9; XBP1 UPR activ: -0.9; MC4R barr agon: -1.9

How did CC(C)(C)C1CCc2onc(C(=O)Nc3ccc4c(c3)OCO4)c2C1 (centres undefined) do in these assays?
Bfl-1 A1 inh: 0.7; MC4R antagonist: -2.6; CHOP UPR activ: 3.1; XBP1 UPR activ: 14.8; MC4R barr agon: 11.6*; MC4R barr ag: 5.1; MOR-DOR barr ag: 4.9

How did CC1CCC(C(C)C)C(OC(=O)Cn2c(-c3ccc(F)cc3)[n+](C)c3ccccc32)C1 (centres undefined) do in these assays?
Bfl-1 A1 inh: 1.1; MC4R antagonist: -0.1; CHOP UPR activ: 1.4; XBP1 UPR activ: 4.2; MC4R barr agon: 17.0*; MC4R barr ag: 15.9*; MOR-DOR barr ag: 5.3

How did CC(=O)c1ccc(NS(=O)(=O)c2ccc([N+](=O)[O-])cc2)cc1 do in these assays?
MC4R antagonist: 2.9; MC4R barr agon: -1.0

How did COc1ccc(NC(=O)CN(C)C(=O)CCc2ccccc2)cc1 do in these assays?
Bfl-1 A1 inh: 1.0; MC4R antagonist: -1.0; CHOP UPR activ: 1.2; XBP1 UPR activ: -1.3; MC4R barr agon: -0.8

How did Cc1ccc(OCc2nnc(SCC(=O)Nc3sc(C)c(C)c3C#N)n2C)cc1 do in these assays?
Bfl-1 A1 inh: 1.6; MC4R antagonist: -1.1; CHOP UPR activ: 0.5; XBP1 UPR activ: -0.8; MC4R barr agon: 17.5*; MC4R barr ag: 2.5; MOR-DOR barr ag: 4.7

How did COc1ccc(C(C)=O)cc1COC(=O)c1c(C)noc1C do in these assays?
Bfl-1 A1 inh: -0.2; MC4R antagonist: -3.3; CHOP UPR activ: -0.8; XBP1 UPR activ: -0.5; MC4R barr agon: -0.1

How did O=c1c2ccccc2sc2ccccc12 do in these assays?
MC4R antagonist: -1.3; MC4R barr agon: -1.4

How did COc1cc(CN(C)C)cc(C=O)c1O do in these assays?
Bfl-1 A1 inh: -0.3; MC4R antagonist: 1.6; CHOP UPR activ: 1.2; XBP1 UPR activ: -1.5; MC4R barr agon: 2.4

How did CCOc1ccc(-c2nnc(-c3ccc(OC)cc3)o2)cc1 do in these assays?
Bfl-1 A1 inh: -0.4; MC4R antagonist: 3.5; CHOP UPR activ: 4.8; XBP1 UPR activ: -0.8; MC4R barr agon: 30.8*; MC4R barr ag: 1.1; MOR-DOR barr ag: 4.7

Results for Cc1ccc(NC(=S)c2nc3ccccc3s2)cc1 ?
Bfl-1 A1 inh: -10.2; MC4R antagonist: 3.3; CHOP UPR activ: -2.6; XBP1 UPR activ: -4.6; MC4R barr agon: 4.5

How did COc1ccc(C(=O)/C=C/C(=O)N(Cc2ccc3c(c2)OCO3)C(C(=O)NC2CCCCC2)c2ccncc2)c(O)c1 (centres undefined) do in these assays?
Bfl-1 A1 inh: 0.2; MC4R antagonist: 3.8; CHOP UPR activ: 0.1; XBP1 UPR activ: -4.2; MC4R barr agon: 0.3

What do the screens show for `CC1(Oc2ccccc2-c2ccno2)CCN(Cc2csc3ccccc23)C1` (centres undefined)?
MC4R antagonist: 3.7; MC4R barr agon: -1.6

What do the screens show for `COC(=O)[C@@H](NS(=O)(=O)c1cc(Br)ccc1Br)C(C)C`?
MC4R antagonist: 2.6; MC4R barr agon: 1.0

Results for C=CC[C@@H](CC(=O)N[C@@H](CO)Cc1ccccc1)C(=O)N[C@@H](COC(=O)[C@@H](CC=C)CC(=O)OC(C)(C)C)Cc1c[nH]c2ccccc12 ?
Bfl-1 A1 inh: -0.4; MC4R antagonist: 9.5; CHOP UPR activ: 0.0; XBP1 UPR activ: 2.6; MC4R barr agon: 14.9*; MC4R barr ag: 3.1; MOR-DOR barr ag: 5.4

What do the screens show for `CCOc1ccc(N2C(=O)/C(=C/c3cccs3)N(C)C2=S)cc1`?
Bfl-1 A1 inh: -0.9; MC4R antagonist: 4.1; CHOP UPR activ: -0.2; XBP1 UPR activ: 1.1; MC4R barr agon: 26.2*; MC4R barr ag: 11.9*; MOR-DOR barr ag: 3.5

Results for COc1ccc(C(C)=O)cc1CSc1nc2ccccc2c(=O)n1-c1ccccc1 ?
Bfl-1 A1 inh: 0.6; MC4R antagonist: -24.0; CHOP UPR activ: -0.7; XBP1 UPR activ: 15.5; MC4R barr agon: 15.6*; MC4R barr ag: 2.5; MOR-DOR barr ag: 1.9

What do the screens show for `COc1cc(C(=O)N2CCCCC2c2cc(C(=O)Nc3ccccc3Cl)no2)cc(OC)c1C` (centres undefined)?
MC4R antagonist: 9.7; MC4R barr agon: 0.1

What do the screens show for `O=C(Nc1ccc(-c2noc(COc3ccccc3Cl)n2)cc1)c1ccco1`?
Bfl-1 A1 inh: -1.7; MC4R antagonist: 0.3; CHOP UPR activ: 1.6; XBP1 UPR activ: -1.0; MC4R barr agon: 26.8*; MC4R barr ag: 7.6; MOR-DOR barr ag: 4.7

Results for O=C(Nc1ccn(Cc2c(F)c(F)cc(F)c2F)n1)c1ccc(COc2cc(Cl)ccc2Cl)o1 ?
Bfl-1 A1 inh: 0.0; MC4R antagonist: 8.3; CHOP UPR activ: -1.2; XBP1 UPR activ: -0.6; MC4R barr agon: 11.3*; MC4R barr ag: 2.5; MOR-DOR barr ag: 2.6

Results for Nc1ccccc1-c1nnc(-c2ccc(-c3ccccc3)cc2)o1 ?
Bfl-1 A1 inh: -11.1; MC4R antagonist: -1.5; CHOP UPR activ: 4.2; XBP1 UPR activ: -1.8; MC4R barr agon: 12.1*; MC4R barr ag: 6.7; MOR-DOR barr ag: 1.2

Results for COc1ccc(N=C2c3ccccc3-c3ccc([N+](=O)[O-])cc32)cc1 ?
MC4R antagonist: -4.4; MC4R barr agon: 0.0

Results for CC(C)Oc1ccc(C(CCNCc2ccc(O)cc2)c2ccccc2)cc1 (centres undefined) ?
Bfl-1 A1 inh: 1.5; MC4R antagonist: 2.2; CHOP UPR activ: 0.5; XBP1 UPR activ: -4.0; MC4R barr agon: 11.9*; MC4R barr ag: 23.7*; MOR-DOR barr ag: 24.5*
